Measured values: ChEMBL document CHEMBL1649122, “Abc1p is a multidrug efflux transporter that tips the balance in favor of innate azole resistance in Candida krusei” (2009)
Converted amounts (≈) assume the structure as drawn. The source made the active and inactive calls. The rule behind the calls is not given here.

Columns and labels:
[1] = target: ATP binding cassette transporter Abc1p (Issatchenkia orientalis) (UniProt Q09GQ4); assay: Inhibition of Candida krusei IF011 Abc1p assessed as reduction of itraconazole MIC at 1 ug after 48 hrs by agarose diffusion assay; conditions: Pichia kudriavzevii
[2] = target: ATP binding cassette transporter Abc1p (Issatchenkia orientalis) (UniProt Q09GQ4); assay: Inhibition of Candida krusei Abc1p expressed in Saccharomyces cerevisiae isolate AD assessed as reduction of itraconazole MIC at 1 ug after 48 hrs by agarose diffusion assay; conditions: Pichia kudriavzevii
[3] = target: ATP binding cassette transporter Abc1p (Issatchenkia orientalis) (UniProt Q09GQ4); assay: Inhibition of Candida krusei B2399 Abc1p assessed as reduction of itraconazole MIC at 1 ug after 48 hrs by agarose diffusion assay; conditions: Pichia kudriavzevii
Pichia kudriavzevii [4] = assay: Antimicrobial activity against Candida krusei NZCDC 89.102 after 48 hrs by CLSI method; type: functional
Summary of the method: (§1)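 Azole MICs were determined by the CLSI M27-A2 broth microdilution reference method. They were interpreted against the CLSI breakpoints. Strains were maintained in YPD medium (1% yeast extract, 2% peptone, 2% glucose).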

Pichia kudriavzevii [5] = assay: Antimicrobial activity against Candida krusei NZCDC 89.102 after 48 hrs by liquid microdilution assay; type: functional; conditions: NZCDC 89.102, 48 h
Summary of the method: (§2)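 Liquid broth microdilution susceptibility assay in CSM medium at pH 7.0, which was also the medium used for the expression studies. Fungal strains were maintained in YPD. The S. cerevisiae test strains carry C. krusei ABC1 or fungal ERG11 alleles integrated at the chromosomal PDR5 locus.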

Pichia kudriavzevii [6] = assay: Antimicrobial activity against Candida krusei NZCDC 89.221 after 48 hrs by liquid microdilution assay; type: functional; conditions: NZCDC 89.221, 48 h; summary of the method: as §2
Saccharomyces cerevisiae [7] = assay: Fold resistant, ratio of MIC for Saccharomyces cerevisiae isolate ADdelta overexpressing Saccharomyces cerevisiae ERG11 to MIC for Saccharomyces cerevisiae isolate ADdelta overexpressing Abc1p; type: functional
Summary of the method: (§3)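 Fold resistance is the ratio of azole MICs between S. cerevisiae overexpressing strains. The MICs were measured by liquid broth microdilution in CSM medium at pH 7.0. The ERG11 or ABC1 constructs are integrated at the PDR5 locus.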

Pichia kudriavzevii [8] = assay: Antimicrobial activity against Candida krusei B2399 after 48 hrs by liquid microdilution assay; type: functional; conditions: B2399, 48 h; summary of the method: as §2
Saccharomyces cerevisiae [9] = assay: Antimicrobial activity against Saccharomyces cerevisiae isolate ADdelta overexpressing Candida krusei ERG11g after 48 hrs by liquid microdilution assay; type: functional; summary of the method: as §2
Saccharomyces cerevisiae [10] = assay: Antimicrobial activity against Saccharomyces cerevisiae isolate ADdelta overexpressing Candida albicans ERG11A after 48 hrs by liquid microdilution assay; type: functional; summary of the method: as §2
Saccharomyces cerevisiae [11] = assay: Fold resistant, ratio of MIC for Saccharomyces cerevisiae isolate ADdelta overexpressing Candida albicans ERG11A to MIC for Saccharomyces cerevisiae isolate ADdelta overexpressing Abc1p; type: functional; summary of the method: as §3
Pichia kudriavzevii [12] = assay: Antimicrobial activity against Candida krusei IFO0011 after 48 hrs by liquid microdilution assay; type: functional; conditions: IFO0011, 48 h; summary of the method: as §2
Pichia kudriavzevii [13] = assay: Increase in ERG11 mRNA expression in Candida krusei B2399 at 2 times MIC concentration after 1 hr by hot-phenol extraction based Northern blotting; type: functional, organism-based
Summary of the method: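 Logarithmically grown C. krusei B2399 was exposed to azole for 60 min (2x MIC for VRC, MCZ and ITC; 1x MIC for FLC) alongside an untreated control. Total RNA was extracted with hot phenol, and 10 µg was run on 1.2% denaturing agarose. It was Northern blotted and probed with a radiolabeled ERG11 fragment. ACT1 mRNA served as internal control, with EtBr-stained rRNA showing loading.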

Saccharomyces cerevisiae [14] = assay: Antimicrobial activity against Saccharomyces cerevisiae isolate AD overexpressing Candida krusei ERG11C after 48 hrs by liquid microdilution assay; type: functional; summary of the method: as §2
Saccharomyces cerevisiae [15] = assay: Fold resistant, ratio of MIC for Saccharomyces cerevisiae isolate ADdelta overexpressing Candida krusei ERG11C to MIC for Saccharomyces cerevisiae isolate ADdelta overexpressing Abc1p; type: functional; summary of the method: as §3
Pichia kudriavzevii [16] = assay: Antimicrobial activity against Candida krusei NZCDC 89.221 after 48 hrs by CLSI method; type: functional; summary of the method: as §1
Pichia kudriavzevii [17] = assay: Antimicrobial activity against Candida krusei NZCDC 89.021 after 48 hrs by CLSI method; type: functional; conditions: NZCDC 89.021, 48 h; summary of the method: as §1
Saccharomyces cerevisiae [18] = assay: Antimicrobial activity against Saccharomyces cerevisiae isolate ADdelta overexpressing Saccharomyces cerevisiae ERG11 after 48 hrs by liquid microdilution assay; type: functional; summary of the method: as §2
Pichia kudriavzevii [19] = assay: Antimicrobial activity against Candida krusei B2399 after 48 hrs by CLSI method; type: functional; conditions: B2399, 48 h; summary of the method: as §1
Pichia kudriavzevii [20] = assay: Antimicrobial activity against Candida krusei NZCDC 89.021 after 48 hrs by liquid microdilution assay; type: functional; conditions: NZCDC 89.021, 48 h; summary of the method: as §2
Pichia kudriavzevii [21] = assay: Antimicrobial activity against Candida krusei IFO0011 after 48 hrs by CLSI method; type: functional; conditions: IFO0011, 48 h; summary of the method: as §1
Pichia kudriavzevii [22] = assay: Antimicrobial activity against Candida krusei NZCDC 90.147 after 48 hrs by liquid microdilution assay; type: functional; conditions: NZCDC 90.147, 48 h; summary of the method: as §2
Saccharomyces cerevisiae [23] = assay: Antimicrobial activity against Saccharomyces cerevisiae isolate ADdelta overexpressing Abc1p after 48 hrs by liquid microdilution assay; type: functional; summary of the method: as §2
Pichia kudriavzevii [24] = assay: Antimicrobial activity against Candida krusei NZCDC 90.147 after 48 hrs by CLSI method; type: functional; summary of the method: as §1
Saccharomyces cerevisiae [25] = assay: Fold resistant, ratio of MIC for Saccharomyces cerevisiae isolate ADdelta overexpressing Candida krusei ERG11g to MIC for Saccharomyces cerevisiae isolate ADdelta overexpressing Abc1p; type: functional; summary of the method: as §3
[26] = target: ATP binding cassette transporter Abc1p (Issatchenkia orientalis) (UniProt Q09GQ4); assay: Inhibition of Candida krusei ABC1 expressed in Saccharomyces cerevisiae isolate ADdelta at 46 nM; conditions: Pichia kudriavzevii
Summary of the method: (§4)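 Agarose disk-diffusion test of S. cerevisiae AD overexpressing C. krusei Abc1p, with the parent AD strain as comparison. Cells were pregrown from YPD overnight into CSM to mid-log at 30°C. They were seeded at OD600 0.008 in CSM with 0.6% agarose, overlaid on CSM agar (pH 7.0). Paper disks carrying set nmol amounts of xenobiotic were applied, and plates were incubated at 30°C for 48 h before reading growth inhibition zones.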

[27] = target: ATP binding cassette transporter Abc1p (Issatchenkia orientalis) (UniProt Q09GQ4); assay: Inhibition of Candida krusei ABC1 expressed in Saccharomyces cerevisiae isolate ADdelta at 19 nM; conditions: Pichia kudriavzevii; summary of the method: as §4
[28] = target: ATP binding cassette transporter Abc1p (Issatchenkia orientalis) (UniProt Q09GQ4); assay: Inhibition of Candida krusei ABC1 expressed in Saccharomyces cerevisiae isolate ADdelta at 22 nM; conditions: Pichia kudriavzevii
[29] = target: ATP binding cassette transporter Abc1p (Issatchenkia orientalis) (UniProt Q09GQ4); assay: Inhibition of Candida krusei ABC1 expressed in Saccharomyces cerevisiae isolate ADdelta at 2 nM; conditions: Pichia kudriavzevii

In the case of `CO[C@@H]1C(CO)=C[C@H]2C(=O)O[C@H]3C[C@@H](C/C=C(\C)C[C@@H](C)/C=C/C=C4\CO[C@H]1[C@@]42O)O[C@@]1(CC[C@H](C)[C@@H](C)O1)C3`, the Activity [1] is reported as “Active”, the Activity [2] is reported as “Active” and the Activity [3] is reported as “Active”.
For `CO[C@@H]1C(C)=C[C@H]2C(=O)O[C@H]3C[C@@H](C/C=C(\C)C[C@@H](C)/C=C/C=C(\CO)[C@]2(O)[C@@H]1O)O[C@@]1(CC[C@H](C)[C@@H](C)O1)C3`, the Activity [1] was “Active”, the Activity [2] was “Active” and the Activity [3] was “Active”.
For `CC(C)=CC(=O)OCC1=C[C@H]2C(=O)O[C@H]3C[C@@H](C/C=C(\C)C[C@@H](C)/C=C/C=C4\CO[C@H]([C@@H]1O)[C@@]42O)O[C@@]1(CC[C@H](C)[C@@H](C)O1)C3`, the Activity [1] was “Active”, the Activity [2] was “Active” and the Activity [3] was “Active”.
For `C[C@@H](c1ncncc1F)[C@](O)(Cn1cncn1)c1ccc(F)cc1F` [VORICONAZOLE], the MIC (Pichia kudriavzevii [4]) was 0.5 µg/mL (≈ 1.43 µM), the MIC (Pichia kudriavzevii [5]) was 2 µg/mL (≈ 5.73 µM) and the MIC (Pichia kudriavzevii [6]) was 1 µg/mL (≈ 2.86 µM). For the same compound, the ratio (Saccharomyces cerevisiae [7]) was 8, the MIC (Pichia kudriavzevii [8]) was 1 µg/mL (≈ 2.86 µM) and the MIC (Saccharomyces cerevisiae [9]) was 0.5 µg/mL (≈ 1.43 µM). The MIC (Saccharomyces cerevisiae [10]) was 0.031 µg/mL (≈ 0.0887 µM), the ratio (Saccharomyces cerevisiae [11]) was 4 and the MIC (Pichia kudriavzevii [12]) was 1 µg/mL (≈ 2.86 µM). The Activity (Pichia kudriavzevii [13]) was “Active”, the MIC (Saccharomyces cerevisiae [14]) was 0.063 µg/mL (≈ 0.18 µM) and the ratio (Saccharomyces cerevisiae [15]) was 8. It also gave an MIC (Pichia kudriavzevii [16]) of 0.5 µg/mL (≈ 1.43 µM), an MIC (Pichia kudriavzevii [17]) of 0.5 µg/mL (≈ 1.43 µM) and an MIC (Saccharomyces cerevisiae [18]) of 0.063 µg/mL (≈ 0.18 µM). For the same compound, the MIC (Pichia kudriavzevii [19]) was 0.5 µg/mL (≈ 1.43 µM), the MIC (Pichia kudriavzevii [20]) was 2 µg/mL (≈ 5.73 µM) and the MIC (Pichia kudriavzevii [21]) was 1 µg/mL (≈ 2.86 µM). The MIC (Pichia kudriavzevii [22]) was 2 µg/mL (≈ 5.73 µM), the MIC (Saccharomyces cerevisiae [23]) was 0.0078 µg/mL (≈ 0.0223 µM) and the MIC (Pichia kudriavzevii [24]) was 1 µg/mL (≈ 2.86 µM). For the same compound, the ratio (Saccharomyces cerevisiae [25]) was 64.
With `CN(C/C=C/C#CC(C)(C)C)Cc1cccc2ccccc12` the Activity [26] was “inactive”.
With `Nc1nc(=O)[nH]cc1F` the Activity [27] was “inactive”.
With NYSTATIN the Activity [28] was “inactive”.
For `C/C=C/C/C=C/CCC(=O)[C@H]1O[C@H]1C(N)=O`, the Activity [29] was “Active”.
